Results taken from ChEMBL document CHEMBL4831496, “Noncovalent EGFR T790M/L858R inhibitors based on diphenylpyrimidine scaffold: Design, synthesis, and bioactivity evaluation for the treatment of NSCLC” (Eur J Med Chem, 2021).
Active and inactive are the calls of the source. No cut-off for these calls is given here.

Assays:
[1] = Selectivity index, ratio of IC50 for human A-431 cells harboring wild type EGFR (unknown origin) to IC50 for human NCI-H1975 cells harboring EGFR L858R/T790M mutant
[2] = molecular target: Epidermal growth factor receptor (Homo sapiens, UniProt P00533, L858R/T790M); experiment: Inhibition of EGFR L858R/T790M double mutant (unknown origin) measured after 60 mins by ADP-Glo kinase based luminescence assay
Epidermal growth factor receptor, sequence (P00533 25-1210 T790M/L858R limits assumed): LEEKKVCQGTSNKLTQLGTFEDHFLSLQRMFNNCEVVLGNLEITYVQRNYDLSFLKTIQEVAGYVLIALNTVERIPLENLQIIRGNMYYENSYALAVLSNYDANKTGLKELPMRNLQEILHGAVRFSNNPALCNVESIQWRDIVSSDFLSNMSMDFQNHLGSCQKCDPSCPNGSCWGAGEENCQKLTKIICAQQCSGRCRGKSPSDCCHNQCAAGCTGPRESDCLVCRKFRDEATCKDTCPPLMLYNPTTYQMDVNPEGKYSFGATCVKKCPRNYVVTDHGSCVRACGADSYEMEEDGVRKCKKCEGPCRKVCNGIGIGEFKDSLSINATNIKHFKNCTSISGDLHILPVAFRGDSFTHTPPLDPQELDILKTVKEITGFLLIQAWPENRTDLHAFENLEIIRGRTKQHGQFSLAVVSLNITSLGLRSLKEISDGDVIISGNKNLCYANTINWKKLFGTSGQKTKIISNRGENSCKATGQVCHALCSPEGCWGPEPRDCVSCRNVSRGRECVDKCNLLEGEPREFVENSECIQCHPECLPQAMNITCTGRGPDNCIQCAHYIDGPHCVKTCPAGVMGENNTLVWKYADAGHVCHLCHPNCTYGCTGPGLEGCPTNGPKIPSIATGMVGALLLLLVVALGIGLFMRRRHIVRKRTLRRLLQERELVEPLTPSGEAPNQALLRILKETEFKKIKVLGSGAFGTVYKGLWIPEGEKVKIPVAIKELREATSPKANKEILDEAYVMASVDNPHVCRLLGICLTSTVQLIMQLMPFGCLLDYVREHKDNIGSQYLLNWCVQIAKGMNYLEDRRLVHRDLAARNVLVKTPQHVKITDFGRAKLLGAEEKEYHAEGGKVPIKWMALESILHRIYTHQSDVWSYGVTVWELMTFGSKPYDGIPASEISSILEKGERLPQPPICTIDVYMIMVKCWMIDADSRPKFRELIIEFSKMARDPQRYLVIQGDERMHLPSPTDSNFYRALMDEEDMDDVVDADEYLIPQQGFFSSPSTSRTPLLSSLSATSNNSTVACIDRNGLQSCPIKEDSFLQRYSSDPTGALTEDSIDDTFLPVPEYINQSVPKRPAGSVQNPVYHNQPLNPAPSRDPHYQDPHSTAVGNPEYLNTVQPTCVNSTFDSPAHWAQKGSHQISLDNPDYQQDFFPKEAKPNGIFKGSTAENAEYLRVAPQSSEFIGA

[3] = system: NCI-H1975; experiment: Induction of apoptosis in human NCI-H1975 cells assessed as viable cells at 0.125 uM incubated for 48 hrs by AnnexinV/FITC and propidium iodide staining based flow cytometry analysis (reference value: 94.9%); assay type: functional; conditions: read-out: Activity
[4] = system: NCI-H1975; experiment: Induction of apoptosis in human NCI-H1975 cells assessed as early apoptotic cells at 0.125 uM incubated for 48 hrs by AnnexinV/FITC and propidium iodide staining based flow cytometry analysis (reference value: 1.39%); assay type: functional
[5] = Clearance in Sprague-Dawley rat at 25 mg/kg, iv measured for 24 hrs by LC-MS/MS analysis; assay type: ADME, organism-based; conditions: in vivo
Summary of the method: (§1)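 Male Sprague-Dawley rats (200 ± 20 g), acclimatised 1 week at 25 ± 2 °C, 50-60% RH; six rats given 25 mg/kg by tail vein. Retro-orbital blood into heparin at 10, 20, 40 min and 1, 2, 3, 4, 6, 8, 12, 24 h. Plasma ethyl acetate-extracted and quantified by LC-MS/MS, transition m/z 485.3/452.3.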

[6] = system: NCI-H1975; experiment: Induction of cell cycle arrest in human NCI-H1975 cells assessed as accumulation of cells at G0/G1 phase at 0.125 uM incubated for 48 hrs by propidium iodide staining based flow cytometry analysis (reference value: 58.05%); assay type: functional
[7] = system: NCI-H1975; experiment: Induction of cell cycle arrest in human NCI-H1975 cells assessed as accumulation of cells at G0/G1 phase at 0.5 uM incubated for 48 hrs by propidium iodide staining based flow cytometry analysis (reference value: 58.05%); assay type: functional
[8] = system: NCI-H1975; experiment: Antiproliferative activity against human NCI-H1975 cells harboring EGFR L858R/T790M mutant assessed as reduction in cell viability incubated for 72 hrs by CCK8 assay; assay type: functional, cell-based; conditions: NCI-H1975, 72 h
Summary of the method: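 Cells kept as monolayers at 37 °C, 5% CO2, seeded 3000-4000/well for 12 h, then exposed to compounds for 72 h. CCK-8 added for 1-2 h at 37 °C, absorbance read at 450 nm. Each dose run in triplicate, experiment repeated at least three times. IC50 taken from dose-response curves.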

[9] = system: NCI-H1975; experiment: Induction of cell cycle arrest in human NCI-H1975 cells assessed as accumulation of cells at S phase at 0.125 uM incubated for 48 hrs by propidium iodide staining based flow cytometry analysis (reference value: 11.72%); assay type: functional
[10] = AUC (0 to infinity) in Sprague-Dawley rat at 25 mg/kg, iv by LC-MS/MS analysis; assay type: ADME, organism-based; parameters: route intravenous, time infinity, dose 25 mg/kg; conditions: in vivo; summary of the method: as §1
[11] = system: NCI-H1975; experiment: Induction of cell cycle arrest in human NCI-H1975 cells assessed as accumulation of cells at G2/M phase at 0.125 uM incubated for 48 hrs by propidium iodide staining based flow cytometry analysis (reference value: 30.23%); assay type: functional
[12] = system: NCI-H1975; experiment: Induction of apoptosis in human NCI-H1975 cells assessed as necrotic cells at 0.125 uM incubated for 48 hrs by AnnexinV/FITC and propidium iodide staining based flow cytometry analysis (reference value: 2.99%); assay type: functional
[13] = system: NCI-H1975; experiment: Induction of morphological changes in human NCI-H1975 cells assessed as increase in fusiform and sickle cell type abnormal cells at 0.5 to 2 uM incubated for 48 hrs by DAPI staining based fluorescence microscopic analysis; assay type: functional; conditions: dose 0.5-2 µM
Summary of the method: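 H1975 cells seeded at about 2 × 10⁵/well for 12 h, then treated. Cells fixed in 10% formaldehyde for 10 min, stained with DAPI for 10 min at room temperature and examined by fluorescence microscopy. Cell shape was also viewed under natural light.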

[14] = system: L02; experiment: Antiproliferative activity against human L02 cells assessed as reduction in cell viability incubated for 72 hrs by CCK8 assay; assay type: cell-based; conditions: L02, 72 h

IC50 [2]: 1.1 nM
clearance [5]: 9.23 mL/min/kg
IC50 [8]: 97.8 nM
AUC(0-inf) [10]: 45200 ng·h/mL
Structure (SMILES): O=C(NO)c1ccccc1Nc1nc(Nc2ccc(OCCN3CCOCC3)cc2)ncc1Cl
Ratio IC50 [1]: 10.9
viability at 0.125 µM [3]: 95.7%
Activity [4]: 4%
Activity [6]: 20.25%
Activity [7]: 19.16%
Activity [9]: 15.08%
Activity [11]: 64.66%
Activity [12]: 0.01%
Activity [13]: Active
IC50 [14]: 3050 nM
